Measurements taken from ChEMBL document CHEMBL1154367, “Novel 4-N-substituted aryl but-3-ene-1,2-dione derivatives of piperazinyloxazolidinones as antibacterial agents” (2009).
Converted amounts (≈) assume the structure as drawn. The source made the active and inactive calls. The calls are words filed in the database; no cut-off is given here.

Key:
Staphylococcus aureus [1] = test: Antibacterial activity against methicillin and vancomycin-resistant Staphylococcus aureus ATCC 29213 after 24 hrs by agar dilution method; assay type: functional; settings: ATCC 29213, 24 h
Klebsiella pneumoniae = test: Antibacterial activity against Klebsiella pneumoniae after 24 hrs by agar dilution method; assay type: functional, organism-based
How it was run: (§1)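 MIC by agar dilution with doubling dilutions in cation-adjusted Mueller Hinton agar, 50–0.019 range, incubated in air at 35 °C for 24 h. Strains pre-grown on nutrient agar at 37 °C for 24 h, then suspended in normal saline with 0.05% Tween 20 at about 1.0–2.0 × 10⁷ cells/mL, matched to 0.5 McFarland.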

Staphylococcus aureus [2] = test: Antibacterial activity against methicillin-resistant Staphylococcus aureus ATCC 70069 after 24 hrs by agar dilution method; assay type: functional; settings: ATCC 70069, 24 h
Streptococcus pyogenes = test: Antibacterial activity against Streptococcus pyogenes after 24 hrs by agar dilution method; assay type: functional; how it was run: as §1
Staphylococcus aureus [3] = test: Antibacterial activity against floxacin and methicillin-resistant Staphylococcus aureus ATCC 25923 after 24 hrs by agar dilution method; assay type: functional; settings: ATCC 25923, 24 h
Bacillus cereus = test: Antibacterial activity against Bacillus cereus MTCC 430 after 24 hrs by agar dilution method; assay type: functional; settings: MTCC 430, 24 h; how it was run: as §1
Escherichia coli = test: Antibacterial activity against Escherichia coli after 24 hrs by agar dilution method; assay type: functional, organism-based; how it was run: as §1
Pseudomonas aeruginosa = test: Antibacterial activity against Pseudomonas aeruginosa after 24 hrs by agar dilution method; assay type: functional, organism-based; how it was run: as §1
Enterococcus faecalis = test: Antibacterial activity against Enterococcus faecalis MTCC 439 after 24 hrs by agar dilution method; assay type: functional; settings: MTCC 439, 24 h; how it was run: as §1

SMILES | MIC (Staphylococcus aureus [1]) [µg/mL] | Activity (Klebsiella pneumoniae) | MIC (Staphylococcus aureus [2]) [µg/mL] | MIC (Streptococcus pyogenes) [µg/mL] | MIC (Staphylococcus aureus [3]) [µg/mL] | MIC (Bacillus cereus) [µg/mL] | Activity (Escherichia coli) | Activity (Pseudomonas aeruginosa) | MIC (Enterococcus faecalis) [µg/mL]
CC(=O)NC[C@H]1CN(c2ccc(N3CCN(C(=O)C(=O)/C=C/c4ccc(F)c(F)c4)CC3)c(F)c2)C(=O)O1 | 3.12 (≈ 5.88 µM) | inactive | 1.56 (≈ 2.94 µM) | 0.78 (≈ 1.47 µM) | 0.78 (≈ 1.47 µM) | 0.39 (≈ 0.735 µM) | inactive | inactive | 0.78 (≈ 1.47 µM)
CC(=O)NC[C@H]1CN(c2ccc(N3CCN(C(=O)C(=O)/C=C/c4ccc(F)cc4)CC3)c(F)c2)C(=O)O1 | 1.56 (≈ 3.04 µM) | inactive | 0.78 (≈ 1.52 µM) | 0.39 (≈ 0.761 µM) | 0.78 (≈ 1.52 µM) | 0.39 (≈ 0.761 µM) | inactive | inactive | 0.78 (≈ 1.52 µM)
CC(=O)NC[C@H]1CN(c2ccc(N3CCN(C(=O)C(=O)/C=C/c4ccco4)CC3)c(F)c2)C(=O)O1 | 3.12 (≈ 6.44 µM) | inactive | 1.56 (≈ 3.22 µM) | 0.78 (≈ 1.61 µM) | 0.39 (≈ 0.805 µM) | 0.78 (≈ 1.61 µM) | inactive | inactive | 0.78 (≈ 1.61 µM)
CC(=O)NC[C@H]1CN(c2ccc(N3CCN(C(=O)C(=O)/C=C/c4ccc(C)cc4)CC3)c(F)c2)C(=O)O1 | 0.39 (≈ 0.767 µM) | inactive | 0.19 (≈ 0.374 µM) | 0.09 (≈ 0.177 µM) | 0.19 (≈ 0.374 µM) | 0.19 (≈ 0.374 µM) | inactive | inactive | 0.04 (≈ 0.0787 µM)
CC(=O)NC[C@H]1CN(c2ccc(N3CCN(C(=O)C(=O)/C=C/c4cccs4)CC3)c(F)c2)C(=O)O1 | 1.56 (≈ 3.12 µM) | inactive | 0.78 (≈ 1.56 µM) | 0.39 (≈ 0.779 µM) | 0.39 (≈ 0.779 µM) | 0.39 (≈ 0.779 µM) | inactive | inactive | 0.78 (≈ 1.56 µM)
CC(=O)NC[C@H]1CN(c2ccc(N3CCN(C(=O)C(=O)/C=C/c4ccsc4)CC3)c(F)c2)C(=O)O1 | 1.56 (≈ 3.12 µM) | inactive | 0.78 (≈ 1.56 µM) | 0.39 (≈ 0.779 µM) | 0.78 (≈ 1.56 µM) | 0.78 (≈ 1.56 µM) | inactive | inactive | 0.78 (≈ 1.56 µM)
CC(=O)NC[C@H]1CN(c2ccc(N3CCN(C(=O)C(=O)/C=C/c4ccc(C(F)(F)F)cc4)CC3)c(F)c2)C(=O)O1 | 1.56 (≈ 2.77 µM) | inactive | 0.78 (≈ 1.39 µM) | 0.19 (≈ 0.338 µM) | 0.78 (≈ 1.39 µM) | 1.56 (≈ 2.77 µM) | inactive | inactive | 0.19 (≈ 0.338 µM)
CC(=O)NC[C@H]1CN(c2ccc(N3CCOCC3)c(F)c2)C(=O)O1 [LINEZOLID] | 3.12 (≈ 9.25 µM) |  | 1.56 (≈ 4.62 µM) | 1.56 (≈ 4.62 µM) | 1.56 (≈ 4.62 µM) | 0.78 (≈ 2.31 µM) |  |  | 3.12 (≈ 9.25 µM)
CC(=O)NC[C@H]1CN(c2ccc(N3CCN(C(=O)C(=O)/C=C/c4ccc(Cl)cc4)CC3)c(F)c2)C(=O)O1 | 0.78 (≈ 1.47 µM) | inactive | 0.78 (≈ 1.47 µM) | 0.39 (≈ 0.737 µM) | 0.78 (≈ 1.47 µM) | 0.39 (≈ 0.737 µM) | inactive | inactive | 0.78 (≈ 1.47 µM)
CN[C@H](CC(C)C)C(=O)N[C@H]1C(=O)N[C@@H](CC(N)=O)C(=O)N[C@H]2C(=O)N[C@H]3C(=O)N[C@H](C(=O)N[C@H](C(=O)O)c4cc(O)cc(O)c4-c4cc3ccc4O)[C@H](O)c3ccc(c(Cl)c3)Oc3cc2cc(c3O[C@@H]2O[C@H](CO)[C@@H](O)[C@H](O)[C@H]2O[C@H]2C[C@](C)(N)[C@H](O)[C@H](C)O2)Oc2ccc(cc2Cl)[C@H]1O [VANCOMYCIN] | 1.56 (≈ 1.08 µM) |  | 6.25 (≈ 4.31 µM) | 0.39 (≈ 0.269 µM) | 0.39 (≈ 0.269 µM) | 0.19 (≈ 0.131 µM) |  |  | 0.78 (≈ 0.538 µM)
CC(=O)NC[C@H]1CN(c2ccc(N3CCN(C(=O)C(=O)/C=C/c4ccccc4)CC3)c(F)c2)C(=O)O1 | 0.78 (≈ 1.58 µM) | inactive | 0.39 (≈ 0.789 µM) | 0.39 (≈ 0.789 µM) | 0.78 (≈ 1.58 µM) | 0.39 (≈ 0.789 µM) | inactive | inactive | 0.78 (≈ 1.58 µM)
CC(=O)NC[C@H]1CN(c2ccc(N3CCN(C(=O)C(=O)/C=C/c4ccc(Cl)c(Cl)c4Cl)CC3)c(F)c2)C(=O)O1 | > 50 | inactive | > 50 | > 50 | > 50 | > 50 | inactive | inactive | > 50
